Screens from PubChem.
Shown are actives, neighbours in structure and some others; about 2.9% of the full set was active somewhere.
E-selectin induc: induces E-selectin expression in human endothelial cells; activation, % at 7.58 µM; AID 686992; P16581; HUVEC E-selectin immunofluorescence imaging; normalized: neutral wells 0, TNF-alpha wells 100; 260,000 tested, 0.37% active;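 active = mean E-selectin-positive cell signal at least 10% of the positive control, reached in at least 60% of replicates, without over 20% cell loss; inconclusive = no rule given, readout overlaps actives, possibly toxicity-flagged; inactive = the rest, including those meeting only one limit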
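Test system: HUVEC; input: 3,000 HUVEC/well; measured by: immunofluorescence imaging; read-out: % PE-positive cells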
DENV2 CPE rescue: protects cells from dengue virus 2 cytopathic effect | 350,000 tested, 1.7% active | AID 651640 | DENV2-infected cells, cytopathic effect rescue, plate reader | CPE inhibition, % at 9.99 µM; in the data active = CPE inhibition above about 20%, passing the limit was not always enough; inconclusive = no clear call, values can overlap the other calls; tested in BHK-21 cells
SIRT5 block: inhibitors of human sirtuin-5 desuccinylase; Q9NXA8; Purified SirT5, succinyl-peptide AMC, trypsin-coupled fluorescence; inhibition, % at 15 µM; 330,000 tested, 1.1% active; AID 652115; in the data active = inhibition above about 15%; inconclusive = no clear call, values can overlap the other calls
Target sequence (Q9NXA8 whole entry, looked up): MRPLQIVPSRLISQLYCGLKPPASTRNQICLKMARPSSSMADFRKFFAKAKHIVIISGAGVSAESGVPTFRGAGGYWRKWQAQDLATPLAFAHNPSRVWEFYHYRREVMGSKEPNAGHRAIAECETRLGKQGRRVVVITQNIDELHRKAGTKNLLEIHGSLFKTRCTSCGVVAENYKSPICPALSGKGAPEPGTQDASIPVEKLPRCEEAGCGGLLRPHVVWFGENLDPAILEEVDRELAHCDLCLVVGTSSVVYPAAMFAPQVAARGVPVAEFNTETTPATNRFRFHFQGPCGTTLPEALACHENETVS
Hits are given with their value.

`Cc1nc[nH]c(=O)c1Br` gave DENV2 CPE rescue inactive and SIRT5 block inactive.
Screening COc1ccc(C2CC(=O)N(CC(=O)NCC3CCCO3)c3ccccc3S2)cc1 (centres undefined) returned DENV2 CPE rescue inactive and SIRT5 block inactive.
For CC(C)c1ccc(CNc2ccc([N+](=O)[O-])cn2)cc1 the results were E-selectin induc inactive, DENV2 CPE rescue inactive and SIRT5 block inactive.
For O=C(C[C@H]1CC[C@H](NC(=O)c2ccc3c(c2)OCO3)[C@@H](CO)O1)NCc1ccc(F)cc1 the results were E-selectin induc inactive, DENV2 CPE rescue inactive and SIRT5 block inactive.
`CN(C)C(=O)c1ccc(-c2ccc(C3[C@H]4CNC[C@@H]3N4C(=O)NC3CCCC3)cc2)cc1` (some centres undefined) gave E-selectin induc inactive, DENV2 CPE rescue 71.5 and SIRT5 block inactive.
For COc1cc(O)c(C(C)=O)c2c1C=CC(C)(C)O2 the results were DENV2 CPE rescue 26.7 and SIRT5 block inactive.
For Cc1ccc(S(=O)(=O)Nc2cccc(C(=O)NCCCN3CCOCC3)c2)cc1F the results were E-selectin induc inactive, DENV2 CPE rescue inactive and SIRT5 block inactive.
`Cc1ccc(NC(=O)CCN2CCC(C(N)=O)CC2)cc1` gave E-selectin induc inactive, DENV2 CPE rescue inactive and SIRT5 block inactive.
For CC(C)C(=O)Nc1cccc(COc2ccc(CN(Cc3ccccc3)C(=O)OC(C)(C)C)cc2)c1 the results were E-selectin induc inactive, DENV2 CPE rescue inactive and SIRT5 block inactive.
Cc1ccc(Nc2cc(C)nc3nc(C)nn23)cc1 was read as E-selectin induc inactive, DENV2 CPE rescue inconclusive and SIRT5 block inactive.
`Cc1ccc(C(=O)OCC(=O)N2C(C)CCCC2C)cc1S(=O)(=O)N1CCOCC1` (centres undefined) gave E-selectin induc inactive, DENV2 CPE rescue 25.1 and SIRT5 block inactive.
C[C@@H]1CN([C@H](C)CO)C(=O)c2cccc(NC(=O)c3ccc(-c4nccs4)cc3)c2O[C@H]1CN(C)Cc1ccc(Oc2ccccc2)cc1 was read as E-selectin induc 75, DENV2 CPE rescue inactive and SIRT5 block inactive.
For COc1cc(/C=C/C(=O)O)cc(S(=O)(=O)Nc2cc(Cl)c(Cl)cc2Cl)c1OC the results were E-selectin induc inactive, DENV2 CPE rescue inactive and SIRT5 block 17.
For CS(=O)(=O)N1[C@@H]2CNC[C@H]1C2c1ccc(-c2ccccc2)cc1 (some centres undefined) the results were E-selectin induc inactive, DENV2 CPE rescue 79.8 and SIRT5 block inactive.
For Nc1[nH]c(C(=O)c2ccc(Br)cc2)c(-c2ccc(Br)cc2)c1C(=O)NCc1ccc(-c2ccccc2)cc1 the results were E-selectin induc inactive and DENV2 CPE rescue inactive.
For O=C(CNC(=O)c1ccc(F)cc1)NCc1ccccn1 the results were DENV2 CPE rescue inactive and SIRT5 block inactive.
`CCOC(=O)C1=C(C)N(CCCC(=O)O)C(=O)NC1c1ccc([N+](=O)[O-])cc1` (centres undefined) gave E-selectin induc inactive, DENV2 CPE rescue 102 and SIRT5 block inactive.
Screening Nc1[nH]c(C(=O)c2ccc(Br)cc2)c(-c2ccc(F)cc2)c1C(=O)NCCc1c[nH]c2ccccc12 returned E-selectin induc inactive, DENV2 CPE rescue 26.5 and SIRT5 block inactive.
`COc1ccc(-n2nnnc2SCC(=O)c2ccc3c(c2)OCCO3)c(OC)c1` gave DENV2 CPE rescue inactive and SIRT5 block 27.
`O=C(Oc1ccc(C(=S)N2CCOCC2)cc1)c1ccc([N+](=O)[O-])cc1[N+](=O)[O-]` gave DENV2 CPE rescue inactive and SIRT5 block inactive.
O=C(NCc1ccccc1)C1=C[C@H](c2csc3ccccc23)C[C@H](OCCCCO)O1 was read as E-selectin induc inactive, DENV2 CPE rescue inactive and SIRT5 block inactive.
O=C(NCCN1CCOCC1)C(=O)NCC1OCCN1S(=O)(=O)c1ccc(Cl)cc1 (centres undefined) was read as E-selectin induc inactive, DENV2 CPE rescue 79.2 and SIRT5 block inactive.
Screening CCN(CC)S(=O)(=O)c1cc(NS(=O)(=O)c2cccs2)ccc1C returned E-selectin induc inactive and DENV2 CPE rescue inactive.
`Cn1cnc(S(=O)(=O)N[C@@H]2CC[C@@H](CC(=O)NCC3CC3)O[C@@H]2CO)c1` gave E-selectin induc inactive, DENV2 CPE rescue inactive and SIRT5 block inactive.
NC(c1csc(NC(=O)Nc2ccccc2)n1)C1CCCCC1 (centres undefined) was read as E-selectin induc inactive, DENV2 CPE rescue inactive and SIRT5 block inactive.
CC(=O)Nc1ccc(OCC(O)CNC(C)C)cc1 (centres undefined) was read as E-selectin induc inactive, DENV2 CPE rescue inactive and SIRT5 block inactive.
Screening COCC#Cc1ccc([C@H]2[C@H](CO)N3CCCCN(C(=O)Nc4cc(F)ccc4F)C[C@@H]23)cc1 returned E-selectin induc inactive, DENV2 CPE rescue inactive and SIRT5 block inactive.
CC(C)NC(=O)N1CCCCN2[C@H](C1)[C@@H](c1ccc(C#CC3CC3)cc1)[C@@H]2CO was read as E-selectin induc inactive, DENV2 CPE rescue inconclusive and SIRT5 block 22.4.
Screening COc1ccc(S(=O)(=O)Nc2ccc3c(c2)C(=O)N([C@@H](C)CO)C[C@@H](C)[C@H](CN(C)S(=O)(=O)c2ccccc2)OCCCC[C@H](C)O3)cc1 returned E-selectin induc inactive, DENV2 CPE rescue inactive and SIRT5 block 22.1.
Nc1[nH]c(C(=O)c2ccc(Br)cc2)c(-c2ccccc2Br)c1C(=O)NCCc1c[nH]c2ccccc12 was read as E-selectin induc inactive and DENV2 CPE rescue inactive.
For COc1ccc(NC(=O)Nc2ccc3c(c2)C(=O)N([C@H](C)CO)C[C@H](C)[C@H](CN(C)Cc2ccc(C(=O)O)cc2)OCCCC[C@H](C)O3)cc1 the results were E-selectin induc inactive, DENV2 CPE rescue inconclusive and SIRT5 block inactive.
Screening Cc1cccc(NS(=O)(=O)c2ccc(-c3ccc(=O)[nH]n3)o2)c1 returned DENV2 CPE rescue inactive and SIRT5 block inactive.
`C[C@H]1CN([C@@H](C)CO)S(=O)(=O)c2ccc(/C=C/c3ccccc3)cc2O[C@@H]1CN(C)C(=O)NC1CCCCC1` gave DENV2 CPE rescue inactive and SIRT5 block 29.5.
Screening CC(=O)N(C)C[C@H]1Oc2cc(C#CCC3CCCC3)ccc2S(=O)(=O)N([C@@H](C)CO)C[C@H]1C returned E-selectin induc inactive, DENV2 CPE rescue inactive and SIRT5 block inactive.
Cc1cc(C(=O)Nc2cccc3c2O[C@H](CN(C)Cc2ccc(C(=O)O)cc2)[C@@H](C)CN([C@H](C)CO)C3=O)n(C)n1 was read as E-selectin induc inactive, DENV2 CPE rescue inactive and SIRT5 block inactive.
Screening COc1ccc(NC(=O)Nc2cccc3c2O[C@@H](CN(C)C(=O)NC2CCCCC2)[C@@H](C)CN([C@@H](C)CO)C3=O)cc1 returned E-selectin induc inactive, DENV2 CPE rescue inactive and SIRT5 block inactive.
O=c1c2ccccc2on1-c1ccccc1 was read as E-selectin induc inactive and DENV2 CPE rescue inactive.
For CN1C(=O)c2cc(NS(C)(=O)=O)ccc2OC[C@@H]2O[C@H](CC(=O)NC3CCCCC3)CC[C@@H]21 the results were E-selectin induc inactive, DENV2 CPE rescue inactive and SIRT5 block inactive.
COc1ccc(NC(=O)Nc2ccc3c(c2)C(=O)N([C@@H](C)CO)C[C@@H](C)[C@H](CN(C)S(=O)(=O)c2ccc(OC)cc2)O3)cc1 was read as E-selectin induc inactive, DENV2 CPE rescue 28 and SIRT5 block inactive.
`O=C(CCc1ccccc1)N1CCN(c2ccccn2)CC1` gave DENV2 CPE rescue inactive and SIRT5 block inactive.
